Reference: ChEMBL document CHEMBL5346932, “Structure-activity relationships of actively FhuE transported rifabutin derivatives with potent activity against Acinetobacter baumannii” (Eur J Med Chem, 2023)
Converted amounts (≈) assume the structure as drawn. The source made the active and inactive calls. The calls are words filed in the database; no cut-off is given here.

Columns and labels:
Assay type in all cases: functional
Acinetobacter baumannii [1] = test: Antibacterial activity against Acinetobacter baumannii HUMC1 cultured in RPMI 1640 medium supplemented with 10% FCS assessed as bacterial growth inhibition incubated for 20 hrs by CLSI based microbroth dilution method
Procedure, shortened: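 CLSI broth microdilution in RPMI 1640 + 10% FCS in place of CAMHB. Compounds in 2-fold dilution series; inoculum 5×10^5 CFU/mL. Plates held static at 35 °C for 20 h. MIC read visually as the lowest concentration with no visible growth. […] is the reciprocal of this MIC.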

Acinetobacter baumannii [2] = test: Antibacterial activity against Acinetobacter baumannii HUMC1 harboring FhuE deletion mutant assessed as bacterial growth inhibition incubated for 20 hrs by CLSI based microbroth dilution method
Procedure, shortened: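 Microbroth dilution per CLSI in RPMI 1640 + 10% FCS (in place of CAMHB). Compounds as 2-fold serial dilutions; inoculum 5×10^5 CFU/mL of previously described HUMC1-derived mutant strains. Incubated static at 35 °C for 20 h. MIC read visually as lowest concentration preventing visible growth.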

Staphylococcus aureus = test: Antibacterial activity against Staphylococcus aureus USA300 UAMS-1625 assessed as bacterial growth inhibition incubated for 20 hrs by CLSI based microbroth dilution method
Procedure, shortened: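 CLSI broth microdilution in CAMHB against S. aureus USA300 UAMS-1625. Compounds in 2-fold dilution series; inoculum 5×10^5 CFU/mL. Incubated without shaking at 35 °C for 20 h. MIC read visually as the lowest concentration preventing visible growth. Fold changes are relative to the rifabutin MIC.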

[3] = Acinetobacter baumannii, HUMC1, 20 h, read-out: MIC

Row | SMILES | MIC (Acinetobacter baumannii [1]; [3]) | other results
1 | CO[C@H]1/C=C/O[C@@]2(C)Oc3c(C)c(O)c4c(c3C2=O)C2=NC3(CCN(C(C)(C)CC(C)(C)C)CC3)NC2=C(NC(=O)/C(C)=C\C=C\[C@H](C)[C@H](O)[C@@H](C)[C@@H](O)[C@@H](C)[C@H](OC(C)=O)[C@@H]1C)C4=O | 0.03 µg/mL (≈ 0.0332 µM) | 
2 | COC(=O)[C@@H](C)N1CCC2(CC1)N=C1C(=C3NC(=O)/C(C)=C\C=C\[C@H](C)[C@H](O)[C@@H](C)[C@@H](O)[C@@H](C)[C@H](OC(C)=O)[C@H](C)[C@@H](OC)/C=C/O[C@@]4(C)Oc5c(C)c(O)c(c1c5C4=O)C3=O)N2 | 0.125 µg/mL (≈ 0.143 µM) | MIC (Acinetobacter baumannii [2]): 0.5 µg/mL (≈ 0.57 µM)
3 | CO[C@H]1/C=C/O[C@@]2(C)Oc3c(C)c(O)c4c(c3C2=O)C2=NC3(CCN(CC5CCCCC5)CC3)NC2=C(NC(=O)/C(C)=C\C=C\[C@H](C)[C@H](O)[C@@H](C)[C@@H](O)[C@@H](C)[C@H](OC(C)=O)[C@@H]1C)C4=O (stereo in doubt; form 2) |  | MIC (Acinetobacter baumannii [1]; 20 h): 0.03 µg/mL (≈ 0.0338 µM)
4 | CO[C@H]1/C=C/O[C@@]2(C)Oc3c(C)c(O)c4c(c3C2=O)C2=NC3(CCN(CCc5ccccc5)CC3)NC2=C(NC(=O)/C(C)=C\C=C\[C@H](C)[C@H](O)[C@@H](C)[C@@H](O)[C@@H](C)[C@H](OC(C)=O)[C@@H]1C)C4=O | 0.5 µg/mL (≈ 0.559 µM) | Activity (Staphylococcus aureus): Active
5 | COC(=O)CN1CCC2(CC1)N=C1C(=C3NC(=O)/C(C)=C\C=C\[C@H](C)[C@H](O)[C@@H](C)[C@@H](O)[C@@H](C)[C@H](OC(C)=O)[C@H](C)[C@@H](OC)/C=C/O[C@@]4(C)Oc5c(C)c(O)c(c1c5C4=O)C3=O)N2 |  | MIC (Acinetobacter baumannii [2]): 0.5 µg/mL (≈ 0.579 µM); MIC (Acinetobacter baumannii [1]; Acinetobacter baumannii, HUMC1, read-out: MIC): 0.5 µg/mL (≈ 0.579 µM)
6 | CO[C@H]1/C=C/O[C@@]2(C)Oc3c(C)c(O)c4c(c3C2=O)C(=N)C(N)=C(NC(=O)/C(C)=C\C=C\[C@H](C)[C@H](O)[C@@H](C)[C@@H](O)[C@@H](C)[C@H](OC(C)=O)[C@@H]1C)C4=O | 0.5 µg/mL (≈ 0.704 µM) | 
7 | COC(=O)CCCN1CCC2(CC1)N=C1C(=C3NC(=O)/C(C)=C\C=C\[C@H](C)[C@H](O)[C@@H](C)[C@@H](O)[C@@H](C)[C@H](OC(C)=O)[C@H](C)[C@@H](OC)/C=C/O[C@@]4(C)Oc5c(C)c(O)c(c1c5C4=O)C3=O)N2 | 0.5 µg/mL (≈ 0.561 µM) | 
8 | CO[C@H]1/C=C/O[C@@]2(C)Oc3c(C)c(O)c4c(c3C2=O)C2=NC3(CCN(CCC(C)C)CC3)NC2=C(NC(=O)/C(C)=C\C=C\[C@H](C)[C@H](O)[C@@H](C)[C@@H](O)[C@@H](C)[C@H](OC(C)=O)[C@@H]1C)C4=O | 0.016 µg/mL (≈ 0.0186 µM) | MIC (Acinetobacter baumannii [2]): 0.5 µg/mL (≈ 0.581 µM); Activity (Staphylococcus aureus): Active
9 | CO[C@H]1/C=C/O[C@@]2(C)Oc3c(C)c(O)c4c(c3C2=O)C2=NC3(CCN(C5CCCC5)CC3)NC2=C(NC(=O)/C(C)=C\C=C\[C@H](C)[C@H](O)[C@@H](C)[C@@H](O)[C@@H](C)[C@H](OC(C)=O)[C@@H]1C)C4=O (stereo in doubt; form 2) |  | MIC (Acinetobacter baumannii [1]; 20 h): 0.004 µg/mL (≈ 0.00466 µM)
10 | CO[C@H]1/C=C/O[C@@]2(C)Oc3c(C)c(O)c4c(c3C2=O)C2=NC3(CCOCC3)NC2=C(NC(=O)/C(C)=C\C=C\[C@H](C)[C@H](O)[C@@H](C)[C@@H](O)[C@@H](C)[C@H](OC(C)=O)[C@@H]1C)C4=O | 2 µg/mL (≈ 2.53 µM) | 

Continued, in another order:

Row | MIC (Acinetobacter baumannii [1]; [3]) | SMILES | other results
11 | 0.125 µg/mL (≈ 0.143 µM) | CO[C@H]1/C=C/O[C@@]2(C)Oc3c(C)c(O)c4c(c3C2=O)C2=NC3(CCN(C[C@H]5CCCO5)CC3)NC2=C(NC(=O)/C(C)=C\C=C\[C@H](C)[C@H](O)[C@@H](C)[C@@H](O)[C@@H](C)[C@H](OC(C)=O)[C@@H]1C)C4=O | 
12 | 0.5 µg/mL (≈ 0.571 µM) | CO[C@H]1/C=C/O[C@@]2(C)Oc3c(C)c(O)c4c(c3C2=O)C2=NC3(CCN(CC(=O)N(C)C)CC3)NC2=C(NC(=O)/C(C)=C\C=C\[C@H](C)[C@H](O)[C@@H](C)[C@@H](O)[C@@H](C)[C@H](OC(C)=O)[C@@H]1C)C4=O | 
13 | 0.008 µg/mL (≈ 0.00914 µM) | CO[C@H]1/C=C/O[C@@]2(C)Oc3c(C)c(O)c4c(c3C2=O)C2=NC3(CCN(C5CCOCC5)CC3)NC2=C(NC(=O)/C(C)=C\C=C\[C@H](C)[C@H](O)[C@@H](C)[C@@H](O)[C@@H](C)[C@H](OC(C)=O)[C@@H]1C)C4=O | 
14 | 0.25 µg/mL (≈ 0.282 µM) | CO[C@H]1/C=C/O[C@@]2(C)Oc3c(C)c(O)c4c(c3C2=O)C2=NC3(CCN(C5CCN(C)CC5)CC3)NC2=C(NC(=O)/C(C)=C\C=C\[C@H](C)[C@H](O)[C@@H](C)[C@@H](O)[C@@H](C)[C@H](OC(C)=O)[C@@H]1C)C4=O | 
15 | 0.25 µg/mL (≈ 0.301 µM) | CO[C@H]1/C=C/O[C@@]2(C)Oc3c(C)c(O)c4c(c3C2=O)C2=NC3(CCN(CC#N)CC3)NC2=C(NC(=O)/C(C)=C\C=C\[C@H](C)[C@H](O)[C@@H](C)[C@@H](O)[C@@H](C)[C@H](OC(C)=O)[C@@H]1C)C4=O | 
16 | 0.008 µg/mL (≈ 0.00965 µM) | C#CCN1CCC2(CC1)N=C1C(=C3NC(=O)/C(C)=C\C=C\[C@H](C)[C@H](O)[C@@H](C)[C@@H](O)[C@@H](C)[C@H](OC(C)=O)[C@H](C)[C@@H](OC)/C=C/O[C@@]4(C)Oc5c(C)c(O)c(c1c5C4=O)C3=O)N2 | 
